Measurements published in ChEMBL document CHEMBL1149343, “Discovery of antiglioma activity of biaryl 1,2,3,4-tetrahydroisoquinoline derivatives and conformationally flexible analogues” (J Med Chem, 2006).

Tests used:
C6 = assay: Cytotoxicity against rat C6 glioma cell line; assay type: functional, cell-based
Method in brief: (§1)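 Cells were maintained in 10% FCS BME (Basal Media Eagle). Compound exposure was in 2% FCS BME for 96 h at 37 °C in humidified 5% CO2. IC50 values came from dose-response experiments over a 4-day incubation.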

Astrocyte = assay: Cytotoxicity against rat astrocytes; assay type: functional, cell-based; method in brief: as §1
U-87 MG = assay: Cytotoxicity against human U87 cell line; assay type: functional, cell-based, U-87MG ATCC
T98G = assay: Cytotoxicity against human T98G cell line; assay type: functional, cell-based
MCF7 = assay: Cytotoxicity against human MCF7 cell line; assay type: functional, cell-based
A549 = assay: Cytotoxicity against human A549 cell line; assay type: functional, cell-based
LNCaP = assay: Cytotoxicity against human LNCaP cell line; assay type: functional, cell-based
HeLa = assay: Cytotoxicity against human HeLa cell line; assay type: functional, cell-based

CN1CCc2cc(O)c(O)cc2C1Cc1ccc(-c2ccccc2)cc1 (centres undefined)
IC50 (C6): 8 µM | IC50 (Astrocyte): 15 µM

CCC(C)N(C)C(=O)c1cc2ccccc2c(-c2ccccc2Cl)n1 (centres undefined) [PK-11195]
IC50 (C6): 73 µM

COc1cc2c(cc1OC)C(Cc1ccc(-c3ccccc3)cc1)NCC2 (centres undefined)
IC50 (C6): 4.1 µM | IC50 (Astrocyte): 83.8 µM

Nc1ccc(CC2NCCc3cc(O)c(O)cc32)cc1 (centres undefined)
IC50 (C6): > 50 µM

C=C1C(OC(=O)N(C)C)=C(c2ccc(C)cc2)Oc2cc(Cl)ccc2N1C
IC50 (C6): 37.5 µM

N[C@@H](Cc1ccc(N(CCCl)CCCl)cc1)C(=O)O [MELPHALAN]
IC50 (C6): 12.6 µM | IC50 (Astrocyte): 34 µM

O=C(c1ccccc1)c1ccc(CC2NCCc3cc(O)c(O)cc32)cc1 (centres undefined)
IC50 (C6): 9.4 µM | IC50 (Astrocyte): 21 µM

CN1C(=O)CN=C(c2ccc(Cl)cc2)c2cc(Cl)ccc21 [RO-54864]
IC50 (C6): 95 µM

O=NN(CCCl)C(=O)NCCCl [CARMUSTINE]
IC50 (C6): 9.3 µM | IC50 (Astrocyte): 156 µM

O=c1[nH]cc(F)c(=O)[nH]1 [FLUOROURACIL]
IC50 (C6): 6.1 µM | IC50 (Astrocyte): > 100 µM

Oc1cc2c(cc1O)C(Cc1ccc(-c3ccccc3)cc1)NCC2 (centres undefined)
IC50 (C6): 2.6 µM | IC50 (Astrocyte): 29 µM | IC50 (U-87 MG): 25.9 µM | IC50 (T98G): 10.2 µM | IC50 (MCF7): 3.8 µM | IC50 (A549): 10.2 µM | IC50 (LNCaP): 10.7 µM | IC50 (HeLa): 3 µM

Oc1ccc(CCNCCc2ccc(-c3ccccc3)cc2)cc1O
IC50 (C6): 8.6 µM | IC50 (Astrocyte): > 100 µM

COc1cc(C[C@@H]2NCCc3cc(O)c(O)cc32)cc(OC)c1OC [TRETOQUINOL]
IC50 (C6): > 50 µM

COc1cc2c(cc1OC)C(Cc1ccc(C(=O)c3ccccc3)cc1)NCC2 (centres undefined)
IC50 (C6): 40 µM | IC50 (Astrocyte): 40 µM

COc1ccc(CCN(C)CCc2ccc(-c3ccccc3)cc2)cc1OC
IC50 (C6): 12.5 µM | IC50 (Astrocyte): 39 µM

COc1cc2c(cc1OC)CN(CCc1ccc(-c3ccccc3)cc1)CC2
IC50 (C6): 9.3 µM | IC50 (Astrocyte): 15.5 µM

COc1cc(C(O)C2CNCCc3cc(O)c(O)cc32)cc(OC)c1OC (centres undefined)
IC50 (C6): > 50 µM
